ChEMBL document CHEMBL3352121, “Modulation of Activity Profiles for Largazole-Based HDAC Inhibitors through Alteration of Prodrug Properties” (ACS Med Chem Lett, 2014)
Active and inactive are the calls of the source. The calls are words filed in the database; no cut-off is given here.

How the values were obtained:
[1] = Drug metabolism in tumor of human HCT116 cells xenografted nu/nu mouse assessed largazole thiol formation at 50 mg/kg, po by HPLC-MS method; settings: in vivo
[2] = system: HCT-116; assay: In vivo inhibition of HDAC in tumor of human HCT116 cells xenografted nu/nu mouse assessed as increase in histone hyperacetylation at 50 mg/kg, ip after 24 hrs by immunoblotting method; type: functional, organism-based; design: dose 50 mg/kg
In short: (§1)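 Mice bearing HCT116 xenografts were dosed intraperitoneally at 10 or 50 mg/kg, or orally at 50 mg/kg. Tumors were excised at 4, 12 and 24 h. Histone hyperacetylation in the tumors was assessed by immunoblot, n = 2.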

[3] = system: Serum; assay: Drug metabolism in mouse serum assessed as largazole thiol formation after 0.25 to 1440 mins by HPLC-MS method; type: ADME, cell-free
[4] = target: Histone deacetylase (Homo sapiens) (UniProt Q13547+O15379+Q9UBN7+Q92769+Q9UQL6+Q8WUI4+Q9BY41+Q96DB2+P56524+Q9UKV0+Q969S8); assay: Inhibition of HDAC in human HCT116 cells assessed as increase in histone H3 (Lys9/14) hyperacetylation at 320 pM to 10 uM after 8 to 24 hrs by immunoblotting method; type: cell-based; settings: HCT-116
In short: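 HCT116 cells were treated across a dose range, then harvested at 8 and 24 h post-treatment. Cellular HDAC inhibition was read as histone H3 (Lys9/14) hyperacetylation by immunoblot.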

[5] = system: HCT-116; assay: In vivo inhibition of HDAC in tumor of human HCT116 cells xenografted nu/nu mouse assessed as increase in histone hyperacetylation at 10 mg/kg, ip after 24 hrs by immunoblotting method; type: functional, organism-based; design: dose 10 mg/kg
In short: as §1

[6] = Drug metabolism in human HCT116 cells protein lysate solution assessed as largazole thiol formation at 25 ug/mL after 4 hrs by HPLC-MS method; type: ADME, cell-based; settings: hct-116, 4 h
[7] = system: HCT-116; assay: In vivo inhibition of HDAC in tumor of human HCT116 cells xenografted nu/nu mouse assessed as increase in histone hyperacetylation at 50 mg/kg, po after 4 to 12 hrs by immunoblotting method; type: functional, organism-based; design: dose 50 mg/kg
In short: as §1

[8] = Drug level in tumor of human HCT116 cells xenografted nu/nu mouse treated with 10 mg/kg, po largazole assessed as compound formation by HPLC-MS method; type: ADME, organism-based, Neoplasm, HCT-116; design: dose 10 mg/kg, route oral; settings: in vivo
[9] = Drug level in human HCT116 cells protein lysate solution treated with 25 ug/mL largazole assessed as compound formation after 30 mins by HPLC-MS method; type: ADME, cell-based; settings: hct-116, 0.5 h
[10] = target: T1, Histone deacetylase 11 (Homo sapiens, UniProt Q96DB2); assay: Inhibition of HDAC11 (unknown origin) incubated for 3 hrs in presence of BSA and in absence of DTT by fluorescence assay
T1 sequence (Q96DB2 whole entry): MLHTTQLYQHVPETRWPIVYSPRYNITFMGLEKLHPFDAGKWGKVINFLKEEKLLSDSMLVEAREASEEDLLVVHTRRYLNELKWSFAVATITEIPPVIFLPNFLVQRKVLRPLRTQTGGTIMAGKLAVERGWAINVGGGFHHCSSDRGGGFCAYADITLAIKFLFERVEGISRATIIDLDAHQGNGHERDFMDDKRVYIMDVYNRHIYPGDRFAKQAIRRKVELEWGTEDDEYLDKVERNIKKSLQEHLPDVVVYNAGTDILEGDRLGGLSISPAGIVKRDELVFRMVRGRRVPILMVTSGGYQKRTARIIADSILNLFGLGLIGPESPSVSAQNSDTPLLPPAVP

[11] = Drug level in human HCT116 cells protein lysate solution treated with 25 ug/mL compound 4 assessed as compound formation after 1 hr by HPLC-MS method; type: ADME, cell-based; settings: hct-116, 1 h
[12] = system: Serum; assay: Drug metabolism in mouse serum treated with largazole assessed as compound formation after 0.25 to 1440 mins by HPLC-MS method; type: ADME, cell-free
[13] = Drug level in human HCT116 cells protein lysate solution treated with 25 ug/mL compound 6 assessed as compound formation after 4 hrs by HPLC-MS method; type: ADME, cell-based; settings: hct-116, 4 h

Row | Drug metabolism [1] | Drug metabolism [3] | inhibition [4] | Drug metabolism [6] | Structure (SMILES) | inhibition [2] | inhibition [5] | inhibition [7] | Drug metabolism [8] | Drug metabolism [9] | IC50 [10] | Drug metabolism [11] | Drug metabolism [12] | Drug metabolism [13]
1 | metabolite_notdetected | metabolite_notdetected | Active | metabolite_detected | CC(C)[C@@H]1NC(=O)[C@]2(C)CSC(=N2)c2csc(n2)CNC(=O)C[C@@H](/C=C/CCSSC[C@H](NC(=O)OC(C)(C)C)C(=O)O)OC1=O | Active | Active | inactive |  |  |  |  |  | 
2 |  |  |  |  | CC(C)[C@@H]1NC(=O)[C@]2(C)CSC(=N2)c2csc(n2)CNC(=O)C[C@@H](/C=C/CCS)OC1=O [LARGAZOLE THIOL] |  |  |  | metabolite_detected | metabolite_detected | 3 nM | metabolite_detected | metabolite_detected | metabolite_detected
